≈ marks a conversion by molar mass, not a printed value.
Experiments:
Type in all cases: functional
Staphylococcus aureus [1] = assay: In vitro minimum inhibitory concentration against Staphylococcus aureus NCTC 10649 using brain-heart infusion agar
How it was run: (§1)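 Overnight cultures were grown in BHI broth at 36 °C. Twofold dilutions of a 2000 µg/mL stock were made in BHI agar, giving 200–0.005 µg/mL. Plates received about 10^4 organisms and were incubated for 18 h at 36 °C. MIC was the lowest concentration with no visible growth on the plate.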

Staphylococcus aureus [2] = assay: In vitro minimum inhibitory concentration against Staphylococcus aureus ATCC 6538P using brain-heart infusion agar; how it was run: as §1
[3] = tested on: Staphylococcus epidermidis; assay: In vitro minimum inhibitory concentration against Staphylococcus epidermidis 3159 using brain-heart infusion agar; how it was run: as §1
Escherichia coli = assay: In vitro minimum inhibitory concentration against Escherichia coli Juhl using brain-heart infusion agar; how it was run: as §1
Streptococcus agalactiae = assay: In vitro minimum inhibitory concentration against Streptococcus agalactiae CMX 508 using brain-heart infusion agar; how it was run: as §1
Staphylococcus aureus [4] = assay: In vitro minimum inhibitory concentration against Staphylococcus aureus A 5177 using brain-heart infusion agar; how it was run: as §1
Staphylococcus aureus [5] = assay: In vivo antibacterial activity against Staphylococcus aureus NCTC 10649 infected mouse by oral administration
How it was run: (§2)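 Compound was given in water or in dilute NaOH diluted with water, orally or subcutaneously. The dose was split equally between 1 and 5 h post-infection. Groups were 10 mice at ≥3 dose levels. ED50 was calculated from day-6 cumulative mortality by the trimmed Logit method.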

Acinetobacter = assay: In vitro minimum inhibitory concentration against Acinetobacter CMX 669 using brain-heart infusion agar; how it was run: as §1
Enterococcus faecium = assay: In vitro minimum inhibitory concentration against Enterococcus faecium ATCC 8043 using brain-heart infusion agar; how it was run: as §1
Pseudomonas aeruginosa [6] = assay: In vitro minimum inhibitory concentration against Pseudomonas aeruginosa K799 / WT using brain-heart infusion agar; how it was run: as §1
Staphylococcus aureus [7] = assay: In vivo antibacterial activity against Staphylococcus aureus NCTC 10649 infected mouse by subcutaneous administration; conditions: sc; how it was run: as §2
Pseudomonas aeruginosa [8] = assay: In vitro minimum inhibitory concentration against Pseudomonas aeruginosa A5007 using brain-heart infusion agar; how it was run: as §1
Streptococcus pyogenes = assay: In vitro minimum inhibitory concentration against Streptococcus pyogenes 930 using brain-heart infusion agar; how it was run: as §1
Streptococcus equinus = assay: In vitro minimum inhibitory concentration against Streptococcus bovis A5169 using brain-heart infusion agar; how it was run: as §1
Staphylococcus aureus [9] = assay: In vitro minimum inhibitory concentration against Staphylococcus aureus CMX 553 using brain-heart infusion agar; how it was run: as §1
Klebsiella aerogenes = assay: In vitro minimum inhibitory concentration against Enterobacter aerogenes ATCC 13048 using brain-heart infusion agar; how it was run: as §1
Klebsiella pneumoniae = assay: In vitro minimum inhibitory concentration against Klebsiella pneumoniae 8045 using brain-heart infusion agar; how it was run: as §1

SMILES | MIC (Staphylococcus aureus [1]) | MIC (Staphylococcus aureus [2]) | MIC [3] | MIC (Escherichia coli) | MIC (Streptococcus agalactiae) | MIC (Staphylococcus aureus [4]) | ED50 (Staphylococcus aureus [5]) | MIC (Acinetobacter) | MIC (Enterococcus faecium) | MIC (Pseudomonas aeruginosa [6]) | ED50 (Staphylococcus aureus [7]) | MIC (Pseudomonas aeruginosa [8]) | MIC (Streptococcus pyogenes) | MIC (Streptococcus equinus) | MIC (Staphylococcus aureus [9]) | MIC (Klebsiella aerogenes) | MIC (Klebsiella pneumoniae)
CO/N=C1\CCN(c2nc3c(cc2F)c(=O)c(C(=O)O)cn3-c2ccc(F)cc2F)C1 | 0.05 µg/mL (≈ 0.116 µM) | 0.05 µg/mL (≈ 0.116 µM) | 0.1 µg/mL (≈ 0.231 µM) | 0.78 µg/mL (≈ 1.8 µM) | 0.39 µg/mL (≈ 0.902 µM) | 0.1 µg/mL (≈ 0.231 µM) | > 12 mg/kg | 1.56 µg/mL (≈ 3.61 µM) | 0.39 µg/mL (≈ 0.902 µM) | 6.2 µg/mL (≈ 14.3 µM) | 4.7 mg/kg | 6.2 µg/mL (≈ 14.3 µM) | 0.78 µg/mL (≈ 1.8 µM) | 1.56 µg/mL (≈ 3.61 µM) | 0.1 µg/mL (≈ 0.231 µM) | 3.1 µg/mL (≈ 7.17 µM) | 0.78 µg/mL (≈ 1.8 µM)
CON=C1CCN(c2c(F)cc3c(=O)c(C(=O)O)cn(C4CC4)c3c2F)CC1 | 0.05 µg/mL (≈ 0.128 µM) | 0.05 µg/mL (≈ 0.128 µM) | 0.1 µg/mL (≈ 0.256 µM) | 1.56 µg/mL (≈ 3.99 µM) | 1.56 µg/mL (≈ 3.99 µM) | 0.1 µg/mL (≈ 0.256 µM) | – | 3.1 µg/mL (≈ 7.92 µM) | 1.56 µg/mL (≈ 3.99 µM) | > 100 µg/mL | – | > 100 µg/mL | 1.56 µg/mL (≈ 3.99 µM) | 3.1 µg/mL (≈ 7.92 µM) | 0.1 µg/mL (≈ 0.256 µM) | > 100 µg/mL | 3.1 µg/mL (≈ 7.92 µM)
CON=C1CCN(c2nc3c(cc2F)c(=O)c(C(=O)O)cn3-c2ccc(F)cc2F)CC1 | 0.2 µg/mL (≈ 0.448 µM) | 0.1 µg/mL (≈ 0.224 µM) | 0.39 µg/mL (≈ 0.874 µM) | 6.2 µg/mL (≈ 13.9 µM) | 1.56 µg/mL (≈ 3.49 µM) | 0.2 µg/mL (≈ 0.448 µM) | > 12 mg/kg | 12.5 µg/mL (≈ 28 µM) | 3.1 µg/mL (≈ 6.94 µM) | 25 µg/mL (≈ 56 µM) | > 8 mg/kg | 50 µg/mL (≈ 112 µM) | 3.1 µg/mL (≈ 6.94 µM) | 6.2 µg/mL (≈ 13.9 µM) | 0.39 µg/mL (≈ 0.874 µM) | 12.5 µg/mL (≈ 28 µM) | 3.1 µg/mL (≈ 6.94 µM)
O=C(O)c1cn(-c2ccc(F)cc2F)c2cc(N3CC/C(=N/O)C3)c(F)cc2c1=O | < 0.05 µg/mL | < 0.05 µg/mL | < 0.05 µg/mL | 0.2 µg/mL (≈ 0.479 µM) | 0.2 µg/mL (≈ 0.479 µM) | < 0.05 µg/mL | > 12 mg/kg | 0.39 µg/mL (≈ 0.934 µM) | 0.2 µg/mL (≈ 0.479 µM) | 1.56 µg/mL (≈ 3.74 µM) | 4.1 mg/kg | 3.1 µg/mL (≈ 7.43 µM) | 0.2 µg/mL (≈ 0.479 µM) | 0.39 µg/mL (≈ 0.934 µM) | < 0.05 µg/mL | 0.78 µg/mL (≈ 1.87 µM) | 0.2 µg/mL (≈ 0.479 µM)
O=C(O)c1cn(-c2ccc(F)cc2F)c2cc(N3CCC(=NO)CC3)c(F)cc2c1=O | 0.1 µg/mL (≈ 0.232 µM) | 0.05 µg/mL (≈ 0.116 µM) | 0.1 µg/mL (≈ 0.232 µM) | 0.39 µg/mL (≈ 0.904 µM) | 0.39 µg/mL (≈ 0.904 µM) | 0.1 µg/mL (≈ 0.232 µM) | 6 mg/kg | 1.56 µg/mL (≈ 3.62 µM) | 0.39 µg/mL (≈ 0.904 µM) | 3.1 µg/mL (≈ 7.19 µM) | 3.2 mg/kg | 6.2 µg/mL (≈ 14.4 µM) | 0.39 µg/mL (≈ 0.904 µM) | 1.56 µg/mL (≈ 3.62 µM) | 0.1 µg/mL (≈ 0.232 µM) | 3.1 µg/mL (≈ 7.19 µM) | 0.39 µg/mL (≈ 0.904 µM)
CO/N=C1\CCN(c2nc3c(cc2F)c(=O)c(C(=O)O)cn3C2CC2)C1 | 0.02 µg/mL (≈ 0.0555 µM) | 0.02 µg/mL (≈ 0.0555 µM) | 0.1 µg/mL (≈ 0.278 µM) | 0.39 µg/mL (≈ 1.08 µM) | 0.78 µg/mL (≈ 2.16 µM) | 0.05 µg/mL (≈ 0.139 µM) | – | 0.39 µg/mL (≈ 1.08 µM) | 0.78 µg/mL (≈ 2.16 µM) | 1.56 µg/mL (≈ 4.33 µM) | – | 3.1 µg/mL (≈ 8.6 µM) | 0.78 µg/mL (≈ 2.16 µM) | 1.56 µg/mL (≈ 4.33 µM) | 0.05 µg/mL (≈ 0.139 µM) | 0.78 µg/mL (≈ 2.16 µM) | 0.1 µg/mL (≈ 0.278 µM)
CON=C1CCN(c2cc3c(cc2F)c(=O)c(C(=O)O)cn3-c2ccc(F)cc2F)CC1 | 0.05 µg/mL (≈ 0.112 µM) | 0.05 µg/mL (≈ 0.112 µM) | 0.1 µg/mL (≈ 0.225 µM) | 0.2 µg/mL (≈ 0.449 µM) | 1.56 µg/mL (≈ 3.5 µM) | 0.1 µg/mL (≈ 0.225 µM) | > 12 mg/kg | 6.2 µg/mL (≈ 13.9 µM) | 3.1 µg/mL (≈ 6.96 µM) | > 100 µg/mL | > 8 mg/kg | > 100 µg/mL | 1.56 µg/mL (≈ 3.5 µM) | 6.2 µg/mL (≈ 13.9 µM) | 0.2 µg/mL (≈ 0.449 µM) | > 100 µg/mL | 3.1 µg/mL (≈ 6.96 µM)
CO/N=C1/CCN(c2cc3c(cc2F)c(=O)c(C(=O)O)cn3-c2ccc(F)cc2F)C1 | 0.05 µg/mL (≈ 0.116 µM) | 0.02 µg/mL (≈ 0.0464 µM) | 0.05 µg/mL (≈ 0.116 µM) | 0.78 µg/mL (≈ 1.81 µM) | 0.39 µg/mL (≈ 0.904 µM) | 0.05 µg/mL (≈ 0.116 µM) | – | 0.78 µg/mL (≈ 1.81 µM) | 0.39 µg/mL (≈ 0.904 µM) | 6.2 µg/mL (≈ 14.4 µM) | – | 6.2 µg/mL (≈ 14.4 µM) | 0.39 µg/mL (≈ 0.904 µM) | 1.56 µg/mL (≈ 3.62 µM) | 0.05 µg/mL (≈ 0.116 µM) | 3.1 µg/mL (≈ 7.19 µM) | 0.78 µg/mL (≈ 1.81 µM)
O=C(O)c1cn(C2CC2)c2cc(N3CCNCC3)c(F)cc2c1=O [CIPROFLOXACIN] | – | – | – | – | – | – | 15.5 mg/kg | – | – | – | 1.6 mg/kg | – | – | – | – | – | –
NC1CCN(c2nc3c(cc2F)c(=O)c(C(=O)O)cn3-c2ccc(F)cc2F)C1 (stereo unspecified) [TOSUFLOXACIN] | – | 0.02 µg/mL (≈ 0.0495 µM) | 0.1 µg/mL (≈ 0.247 µM) | 0.02 µg/mL (≈ 0.0495 µM) | 0.39 µg/mL (≈ 0.965 µM) | 0.05 µg/mL (≈ 0.124 µM) | – | 0.1 µg/mL (≈ 0.247 µM) | 0.2 µg/mL (≈ 0.495 µM) | 0.78 µg/mL (≈ 1.93 µM) | – | 0.78 µg/mL (≈ 1.93 µM) | 0.2 µg/mL (≈ 0.495 µM) | 0.39 µg/mL (≈ 0.965 µM) | 0.05 µg/mL (≈ 0.124 µM) | 0.05 µg/mL (≈ 0.124 µM) | 0.02 µg/mL (≈ 0.0495 µM)

Source: ChEMBL document CHEMBL1125434, “Preparation and in vitro and in vivo evaluation of quinolones with selective activity against gram-positive organisms” (1992)
